Laboratory results published in ChEMBL document CHEMBL4813967, “Tackling resistance in chronic myeloid leukemia: Novel cell death modulators with improved efficacy” (Eur J Med Chem, 2021).

Legend:
[1] = Modulation of STAT5 expression in imatinib-resistant human K562 cells assessed as STAT5 level at 5 uM measured after 6 hrs by Jess Simple Western immunoassay (reference value: 100%); type: functional
Outline: (§1)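 K562-resistant (doxorubicin-resistant KD225) cells treated 6 h with compound at 5 µM, alone or with 1 µM imatinib, against a DMSO control. Total protein extracts analysed by capillary Jess Simple Western. STAT5 antibody 10 µg/ml with 0.2 mg/ml lysate; pSTAT5 (Y694/699) antibody 20 µg/ml with 2 mg/ml lysate. GAPDH (0.4 µg/ml) as loading reference; HRP anti-rabbit secondary.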

[2] = system: K562; test: Induction of cell sensitization to imatinib in imatinib-resistant human K562 cells assessed as cell death at 10 uM incubated for 72 hrs in presence of 1 uM imatinib by PI staining based flow cytometry (reference value: 19%); type: functional
[3] = biological target: T1, Peroxisome proliferator-activated receptor gamma (Homo sapiens, UniProt P37231); test: Agonist activity at Gal4-fused human PPARgamma transfected in African green monkey COS7 cells co-transfected with pGal5-TK-pGL3 and pRenilla-CMV assessed as receptor transactivation at 10 uM incubated for 39 hrs by dual luciferase reporter gene assay relative to piaglitazone; type: cell-based; details: COS-7, human, read-out: max activation
T1 sequence (P37231 whole entry): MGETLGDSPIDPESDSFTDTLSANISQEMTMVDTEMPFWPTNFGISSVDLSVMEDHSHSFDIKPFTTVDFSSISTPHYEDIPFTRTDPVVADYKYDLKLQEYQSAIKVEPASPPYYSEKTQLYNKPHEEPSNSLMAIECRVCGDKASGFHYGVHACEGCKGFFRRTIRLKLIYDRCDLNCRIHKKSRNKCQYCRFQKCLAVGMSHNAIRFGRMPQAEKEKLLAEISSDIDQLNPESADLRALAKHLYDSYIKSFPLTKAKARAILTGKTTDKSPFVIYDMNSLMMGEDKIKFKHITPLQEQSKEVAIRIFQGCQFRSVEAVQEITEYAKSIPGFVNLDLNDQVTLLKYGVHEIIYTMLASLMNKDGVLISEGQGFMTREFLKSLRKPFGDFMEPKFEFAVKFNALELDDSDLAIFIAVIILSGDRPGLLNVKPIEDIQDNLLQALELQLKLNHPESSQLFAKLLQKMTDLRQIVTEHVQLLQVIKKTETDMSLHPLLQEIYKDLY
Outline: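 COS-7 cells (10^4/well, triplicates) grown 24 h, then transiently transfected with pGal5-TK-pGL3 (90 ng), pGal4-hPPARγDEF (9 ng) and pRenilla-CMV (3 ng). Compound added 7 h later, incubation 39 h. Cells lysed by freezing at -80 °C overnight plus lysis buffer. Firefly luciferase normalised to Renilla. Activity at 10 µM expressed relative to pioglitazone at 10 µM (100%). Mean ± SD of ≥3 experiments.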

[4] = Cytotoxicity against human HS5 cells assessed as cell death at 5 uM incubated for 72 hrs in presence of imatinib by PI staining based flow cytometry; details: hs5, 72 h
Outline: (§2)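 HS-5 stromal cells in DMEM with 10% FCS, 5% CO2, 37 °C. Seeded 0.5×10^5/well, given compound (5 µM) alone or with imatinib, and incubated 72 h. Cells stained with PI/Triton X-100 for 2 h at 4 °C. Dead cells counted by flow cytometry as sub-G1 nuclei. DMSO vehicle control included.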

[5] = biological target: T2, Signal transducer and activator of transcription 5A (Homo sapiens) (UniProt P42229); test: Inhibition of STAT5 phosphorylation at Y694/699 residue in imatinib-resistant human K562 cells assessed as phosphorylated STAT5 level at 5 uM incubated for 6 hrs by Jess Simple Western immunoassay (reference value: 100%); type: cell-based; set-up: scale not given: the % may be the effect or the level left; outline: as §1
T2 sequence (whole entry): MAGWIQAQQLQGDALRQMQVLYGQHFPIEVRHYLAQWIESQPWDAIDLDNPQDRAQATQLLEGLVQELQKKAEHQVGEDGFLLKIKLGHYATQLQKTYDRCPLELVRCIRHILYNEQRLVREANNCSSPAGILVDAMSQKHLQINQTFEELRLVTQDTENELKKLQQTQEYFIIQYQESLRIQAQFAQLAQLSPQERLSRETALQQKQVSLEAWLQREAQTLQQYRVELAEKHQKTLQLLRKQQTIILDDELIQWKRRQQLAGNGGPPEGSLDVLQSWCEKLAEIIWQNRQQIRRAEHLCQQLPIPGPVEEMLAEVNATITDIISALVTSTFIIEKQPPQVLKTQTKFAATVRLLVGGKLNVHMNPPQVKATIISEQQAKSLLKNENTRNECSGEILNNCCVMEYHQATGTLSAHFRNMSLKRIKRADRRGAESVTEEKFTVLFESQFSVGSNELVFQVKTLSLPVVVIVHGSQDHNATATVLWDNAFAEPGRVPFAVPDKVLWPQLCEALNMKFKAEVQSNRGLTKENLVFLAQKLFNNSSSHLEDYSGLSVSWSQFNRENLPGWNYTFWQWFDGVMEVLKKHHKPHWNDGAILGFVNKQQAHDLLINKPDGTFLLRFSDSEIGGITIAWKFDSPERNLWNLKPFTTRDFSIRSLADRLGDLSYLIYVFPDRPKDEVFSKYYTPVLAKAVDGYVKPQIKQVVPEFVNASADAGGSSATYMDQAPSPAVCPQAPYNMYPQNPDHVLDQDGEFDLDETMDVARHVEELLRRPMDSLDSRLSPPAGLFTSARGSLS

[6] = system: COS-7; test: Cytotoxicity against African green monkey COS7 cells assessed as cell viability at 10 uM incubated for 72 hrs by MTT assay; type: cell-based; details: chlorocebus aethiops, cos-7, 72 h
Outline: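 COS-7 cells in DMEM with 10% FCS and L-glutamine, no antibiotics or phenol red. Seeded 2×10^3/well in triplicate, grown 24 h, then compound added at 10 µM final and incubated 72 h. Modified MTT (tetrazolium) metabolic-activity readout by absorbance. DMSO control set to 100%; DMSO ≤0.1%. Mean + SD of ≥3 experiments, triplicate determinations.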

[7] = Modulation of STAT5 expression in imatinib-resistant human K562 cells assessed as STAT5 level at 5 uM measured after 6 hrs in presence of imatinib by Jess Simple Western immunoassay (reference value: 100%); type: functional
[8] = Cytotoxicity against human HS5 cells assessed as cell death at 5 uM incubated for 72 hrs by PI staining based flow cytometry; details: hs5, 72 h; outline: as §2
[9] = biological target: T2, Signal transducer and activator of transcription 5A (Homo sapiens); test: Inhibition of STAT5 phosphorylation at Y694/699 residue in imatinib-resistant human K562 cells assessed as phosphorylated STAT5 level at 5 uM incubated for 6 hrs in presence of imatinib by Jess Simple Western immunoassay (reference value: 100%); type: cell-based; set-up: scale not given: the % may be the effect or the level left
[10] = system: K562; test: Cytotoxicity against imatinib-resistant human K562 cells assessed as cell death at 5 uM incubated for 72 hrs by propidium iodide staining based flow cytometry; details: k562, 72 h
Outline: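 K562-resistant cells, a doxorubicin-resistant K562 subclone (KD225), grown in RPMI 1640 with 10% FCS. Seeded 2×10^5/well and exposed 72 h to compound alone or with 1 µM imatinib. PI/Triton X-100 staining 2 h at 4 °C; flow cytometry scoring sub-G1 nuclei as dead cells. DMSO vehicle (≤0.1%) controls. Mean ± SEM of ≥3 experiments.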

[11] = system: K562; test: Induction of cell sensitization to imatinib in imatinib-resistant human K562 cells assessed as cell death at 5 uM incubated for 72 hrs in presence of 1 uM imatinib by PI staining based flow cytometry (reference value: 19%); type: functional
[12] = system: COS-7; test: Cytotoxicity against African green monkey COS7 cells assessed as cell viability at 10 uM incubated for 72 hrs by MTT assay; details: chlorocebus aethiops, cos-7, 72 h

| Structure (SMILES) | Activity [1] [%] | Activity [2] [%] | Emax at 10 µM [3] [%] | Activity [4] | Activity [5] [%] | Activity [6] | Activity [7] [%] | Activity [8] | Activity [9] [%] | Activity [10] | Activity [11] [%] | Activity [12] |
| --- | --- | --- | --- | --- | --- | --- | --- | --- | --- | --- | --- | --- |
| CCCc1nc2c(Cl)cccc2n1Cc1ccc(-c2ccccc2C#N)cc1 | 107 | >85 | 68.4 | Non-Toxic | 81 | Non-Toxic | 109 | Non-Toxic | 12 | <= 20% | 50 | Non-Toxic |
| CCCc1nc2c(Br)cccc2n1Cc1ccc(-c2ccccc2C(=O)OC)cc1 | 103 | 66 | 11.6 | Non-Toxic | 89 | Non-Toxic | 116 | Non-Toxic | 27 | <= 20% | 26 | Non-Toxic |
| CCCc1nc2ccc(Br)cc2n1Cc1ccc(-c2ccccc2C(=O)OC)cc1 |  | 63 |  |  |  |  |  |  |  |  |  |  |
| CCCc1nc2c([N+](=O)[O-])cccc2n1Cc1ccc(-c2ccccc2C(=O)OC)cc1 |  | >85 | 15 | Non-Toxic |  | Non-Toxic |  | Non-Toxic |  | <= 20% | 57 | Non-Toxic |
| CCCc1nc2c(OC)cccc2n1Cc1ccc(-c2ccccc2C#N)cc1 |  | >85 | 45.9 | Non-Toxic |  | Non-Toxic |  | Non-Toxic |  | <= 20% | 50 | Non-Toxic |
| CCCc1nc2ccccc2n1Cc1ccc(-c2ccccc2C(=O)OC)cc1 | 112 | >85 | 21.6 | Non-Toxic | 104 | Non-Toxic | 112 | Non-Toxic | 2 | <= 20% | 57 | Non-Toxic |
| CCCc1nc2ccccc2n1Cc1ccc(-c2ccccc2C#N)cc1 | 98 | >85 | 64.5 | Non-Toxic | 78 | Non-Toxic | 96 | Non-Toxic | 3 | <= 20% | 50 | Non-Toxic |
| CCCc1nc2c(C)cccc2n1Cc1ccc(-c2ccccc2C(=O)OC)cc1 |  | >85 | 13.8 | Non-Toxic |  | Non-Toxic |  | Non-Toxic |  | <= 20% | 40 | Non-Toxic |
| CCCc1nc2c(F)cccc2n1Cc1ccc(-c2ccccc2C#N)cc1 | 105 | >85 | 76 | Non-Toxic | 89 | Non-Toxic | 96 | Non-Toxic | 1 | <= 20% | 50 | Non-Toxic |
| CCCc1nc2c(Br)cccc2n1Cc1ccc(-c2ccccc2C#N)cc1 | 107 | >85 | 41.1 | Non-Toxic | 90 | Non-Toxic | 103 | Non-Toxic | 4 | <= 20% | >76 | Non-Toxic |
| CCCc1nc2c(OC)cccc2n1Cc1ccc(-c2ccccc2C(=O)OC)cc1 |  | >85 | 20.7 | Non-Toxic |  | Non-Toxic |  | Non-Toxic |  | <= 20% | 57 | Non-Toxic |
| CCCc1nc2c(N)cccc2n1Cc1ccc(-c2ccccc2C#N)cc1 |  |  | 43 | Non-Toxic |  | Non-Toxic |  | Non-Toxic |  | <= 20% | 28 | Non-Toxic |
| CCCc1nc2cc(Br)ccc2n1Cc1ccc(-c2ccccc2C(=O)OC)cc1 |  | 31 |  |  |  |  |  |  |  |  |  |  |
| CCCc1nc2c(N)cccc2n1Cc1ccc(-c2ccccc2C(=O)OC)cc1 |  |  | 0.11 | Non-Toxic |  | Non-Toxic |  | Non-Toxic |  | <= 20% | 26 | Non-Toxic |
| CCCc1nc2c(C)cccc2n1Cc1ccc(-c2ccccc2C#N)cc1 |  | >85 | 32.2 | Non-Toxic |  | Non-Toxic |  | Non-Toxic |  | <= 20% | 50 | Non-Toxic |
| CCCc1nc2c([N+](=O)[O-])cccc2n1Cc1ccc(-c2ccccc2C#N)cc1 |  | >85 | 37.9 | Non-Toxic |  | Non-Toxic |  | Non-Toxic |  | <= 20% | 50 | Non-Toxic |
